One data set relates to smokers. As to conditions: clinical trials; ref Robinson et al., 2017; cited from earlier work.
Another data set addresses T1, PPAR-α (Mus musculus, UniProt P23204).
T1 sequence (P23204 1-468): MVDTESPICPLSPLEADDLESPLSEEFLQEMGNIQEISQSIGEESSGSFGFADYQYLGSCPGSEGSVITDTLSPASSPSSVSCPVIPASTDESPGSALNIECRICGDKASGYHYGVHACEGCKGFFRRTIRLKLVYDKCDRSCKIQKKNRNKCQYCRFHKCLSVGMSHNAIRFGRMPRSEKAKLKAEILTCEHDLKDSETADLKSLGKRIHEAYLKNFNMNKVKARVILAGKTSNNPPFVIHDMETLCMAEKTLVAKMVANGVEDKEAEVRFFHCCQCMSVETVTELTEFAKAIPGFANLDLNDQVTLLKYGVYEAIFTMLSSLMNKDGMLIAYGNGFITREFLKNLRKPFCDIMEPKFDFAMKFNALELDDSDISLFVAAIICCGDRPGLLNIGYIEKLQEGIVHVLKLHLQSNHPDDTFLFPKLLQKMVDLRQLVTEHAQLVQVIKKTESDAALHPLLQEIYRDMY
Kind of data set: PPAR-α luciferase assay in COS-7 cells. In kind it is cell-based. Particulars: 18 h. The method in brief: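 COS-7 cells in DMEM with 10% FBS were transfected by lipofection with mouse PPAR-α (25 ng), PPRE×3-TK-luciferase (300 ng), β-galactosidase control (100 ng) and empty pcDNA3 (75 ng) per well. Next day the medium was replaced with compound-containing medium for 18 h. Firefly luciferase chemiluminescence was normalised to β-galactosidase activity and compared by Welch-corrected t-test.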

The subject of data set [1] is ICR mice. Kind of data set: Nicotine conditioned place preference. It counts as in vivo, mouse. The method in brief:
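Male ICR mice underwent unbiased three-chamber CPP. Day 1: 5-min middle-chamber habituation, then 15 min free access as baseline. Days 2–4: two 20-min conditioning sessions daily, 4 h apart. Controls got saline in both large chambers, with i.p. pretreatment 15 min before. Day 5: 15-min drug-free test. Score = test minus baseline time on the paired side.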

The test system of data set [2] is ICR mice. In words: Cumulative CP55,940 dose-response study. It counts as in vivo, mouse. The method, boiled down: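 Male ICR mice (6–8 weeks, 27–32 g) received test compound (60 mg/kg i.p.) or vehicle 10 min before the first CP55,940 dose. Further doses followed every 40 min. Bar-test catalepsy, tail-flick and rectal temperature were measured at baseline and 30 min after each dose. Analysis was two-way ANOVA with Sidak post-hoc.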

In the next data set the test system is dependent smokers. Particulars: ref Perkins et al., 2016; cited from earlier work.
The next data set deals with mice. As to conditions: ref Jackson et al., 2017; cited from earlier work.
Data set [3] relates to ICR mice. As to conditions: ref Ignatowska-Jankowska et al., 2015; cited from earlier work.
The nature of data set [4]: OlGly levels in plasma and brain regions after i.p. injection. In kind it is in vivo, mouse. The method, boiled down: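 ICR mice received test compound (60 mg/kg i.p.) or vehicle. After 15 min, plasma, insular cortex, hippocampus and hypothalamus were collected. Samples were extracted with chloroform/methanol/50 mM Tris-HCl pH 7.5 (2:1:1) containing deuterated internal standards. Quantification was by isotope-dilution LC-MS (C18 column, isocratic methanol/water/acetic acid, positive ESI).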

The subject of a further data set is rats. Particulars: ref Chaturvedi et al., 2006; cited from earlier work.
Data set [5] relates to ICR mice. Kind of data set: Tetrad behavioral assessment. In kind it is in vivo, mouse. Particulars: for Distance traveled / Speed / Time immobile: 10 min recording starting 5 min after injection; for Δ rectal temperature / Catalepsy / Antinociception: 30 min after injection; for Catalepsy: bar test; for Antinociception: tail withdrawal. The method, boiled down: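 Mice were acclimated at least 1 h, then baseline tail-withdrawal latency and body temperature were taken. Test compound or vehicle was given i.p.; 30 min later came bar-test catalepsy (immobility over 60 s), tail withdrawal (%MPE with 10 cutoff) and Δ temperature. Locomotor: 5 min post-dose, distance (cm) and immobile time (s) were video-tracked for 10 min. Analysis: one-way ANOVA, Dunnett.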

The target of data set [6] is human recombinant CB1 receptor (Homo sapiens, UniProt P21554). Kind of data set: Cannabinoid receptor binding, [3H]-CP-55,940 displacement, CB1. The method, boiled down: (§1)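 Membranes from HEK-293 cells stably expressing the human receptor (CB1 Bmax 2.5, CB2 Bmax 4.7 pmol/mg protein) were incubated with test compound and [3H]-CP-55,940 for 90 min at 30 °C. […] Nonspecific binding was defined with 10 μM WIN 55212-2. Ki came from IC50 via Cheng-Prusoff; at least 3 experiments, mean ± SEM.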

The subject of the next data set is nicotine-dependent mice. In words: Mecamylamine-precipitated nicotine withdrawal. It counts as in vivo, mouse. The method in brief: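 Male ICR mice (6–8 weeks, 27–32 g) had s.c. minipumps implanted under isoflurane, delivering nicotine 24 mg/kg/day or saline for 14 days. On day 15 they got the test compound i.p. (10, 30 or 60 mg/kg) or vehicle, then mecamylamine 2 mg/kg s.c. at 15 min. From 25 min, blinded scoring: 5 min elevated plus maze (open/closed-arm time, arm crosses), then 20 min somatic signs; n = 7–8/group.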

Data set [7] deals with human recombinant CB2 receptor (Homo sapiens, UniProt P34972). Kind of data set: Cannabinoid receptor binding, [3H]-CP-55,940 displacement, CB2. The method, boiled down:
as §1

In data set [8] the target is T2, fatty acid amide hydrolase (Rattus norvegicus, UniProt P97612).
T2 sequence (P97612 1-579): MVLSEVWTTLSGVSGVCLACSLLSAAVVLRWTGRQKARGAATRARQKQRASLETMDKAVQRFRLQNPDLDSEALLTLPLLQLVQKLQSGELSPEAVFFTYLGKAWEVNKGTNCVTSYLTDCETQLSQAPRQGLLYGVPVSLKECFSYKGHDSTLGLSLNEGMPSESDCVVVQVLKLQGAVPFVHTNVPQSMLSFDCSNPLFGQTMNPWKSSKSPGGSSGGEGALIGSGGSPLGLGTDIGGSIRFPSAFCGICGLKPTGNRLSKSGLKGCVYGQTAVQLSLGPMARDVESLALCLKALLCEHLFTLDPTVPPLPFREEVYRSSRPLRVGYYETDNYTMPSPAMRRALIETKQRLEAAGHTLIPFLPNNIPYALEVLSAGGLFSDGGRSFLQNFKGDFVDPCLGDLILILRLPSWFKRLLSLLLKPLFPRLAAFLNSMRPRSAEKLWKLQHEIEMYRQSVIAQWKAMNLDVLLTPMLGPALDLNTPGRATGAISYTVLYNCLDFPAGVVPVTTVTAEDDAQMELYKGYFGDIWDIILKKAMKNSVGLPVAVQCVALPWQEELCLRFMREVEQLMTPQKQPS
In words: AEA hydrolysis by rat brain membranes. In kind it is biochemical.

Data set [9] relates to ICR mice. In words: Morphine conditioned place preference. Particulars: OlGly i.p. pretreatment, morphine 10 mg/kg s.c. (methods). It counts as in vivo, mouse. The method in brief:
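Unbiased three-chamber CPP in male ICR mice. Day 1 baseline: 15 min free access after 5-min habituation. Days 2–4: twice-daily conditioning, 4 h apart and counterbalanced. Test compound or vehicle was given i.p. 15 min before morphine (10 mg/kg s.c.); 30-min sessions began 15 min after morphine. Day 5: 15-min drug-free test. Score = test minus baseline time in the morphine-paired side.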

Where [10] appears, read: 60 mg/kg i.p., 15 min after injection, ICR mice.

Where only a bound is given, the exact number is not on record here.

Chain of human recombinant CB2 receptor (P34972 whole entry): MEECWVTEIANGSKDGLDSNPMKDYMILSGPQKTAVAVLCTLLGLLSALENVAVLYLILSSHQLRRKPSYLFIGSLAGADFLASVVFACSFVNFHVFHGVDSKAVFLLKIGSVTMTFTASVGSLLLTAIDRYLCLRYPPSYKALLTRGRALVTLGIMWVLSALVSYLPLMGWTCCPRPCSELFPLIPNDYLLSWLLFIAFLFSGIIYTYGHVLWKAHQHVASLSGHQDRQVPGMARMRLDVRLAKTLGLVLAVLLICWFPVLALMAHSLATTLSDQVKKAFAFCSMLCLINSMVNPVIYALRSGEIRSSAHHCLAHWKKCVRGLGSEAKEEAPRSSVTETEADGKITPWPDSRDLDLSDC
Chain of human recombinant CB1 receptor (P21554 whole entry): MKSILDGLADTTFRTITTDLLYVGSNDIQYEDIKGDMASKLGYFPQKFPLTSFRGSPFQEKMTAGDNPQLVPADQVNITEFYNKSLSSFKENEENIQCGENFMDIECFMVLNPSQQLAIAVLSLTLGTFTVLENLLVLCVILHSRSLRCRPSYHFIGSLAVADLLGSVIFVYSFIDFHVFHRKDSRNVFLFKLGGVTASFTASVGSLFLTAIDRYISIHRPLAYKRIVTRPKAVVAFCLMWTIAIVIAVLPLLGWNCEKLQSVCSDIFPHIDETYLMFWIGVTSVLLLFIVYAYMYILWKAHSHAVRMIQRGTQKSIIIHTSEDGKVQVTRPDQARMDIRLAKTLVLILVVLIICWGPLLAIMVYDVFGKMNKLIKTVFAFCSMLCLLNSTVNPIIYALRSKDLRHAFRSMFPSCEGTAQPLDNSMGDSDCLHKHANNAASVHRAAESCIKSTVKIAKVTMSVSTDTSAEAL

Regarding `Cc1c(C(=O)NN2CCCCC2)nn(-c2ccc(Cl)cc2Cl)c1-c1ccc(Cl)cc1` [rimonabant], the “Smoking abstinence compared with placebo” value in the data set with smokers was “effectively improved smoking abstinence”.

As to `CC(C)(Sc1ccc(CCN(CCCCC2CCCCC2)C(=O)NC2CCCCC2)cc1)C(=O)O` [GW7647, reference compound], the “Luciferase activity compared to DMSO” value on PPAR-α (GW7647 10 mM as printed in Fig. 6) is listed as “significantly increased luciferase activity”.

With `CCC(=O)NC[C@H](Cc1ccc(OCCc2nc(-c3ccccc3)oc2C)cc1)N/C(C)=C\C(=O)c1ccc(C(F)(F)F)cc1` [GW6471, N-((2S)-2-(((1Z)-1-methyl-3-oxo-3-(4-(trifluoromethyl)phenyl)prop-1-enyl)amino)-3-(4-(2-(5-methyl2phenyl-1,3-oxazol-4-yl)ethoxy)phenyl)propyl)propanamide, reference compound], the “Effect on OlGly blockade of nicotine CPP” value in the data set on ICR mice [1] (GW6471 2 mg/kg i.p. 30 min before OlGly, mice) was “fully prevented OlGly blockade of nicotine CPP”.

Turning to “(−)-cis-3-[2-hydroxy-4-(1,1-dimethylheptyl)phenyl]-trans-4-(3-hydroxypropyl)-cyclohexanol [CP55,940, reference compound]”, the “Catalepsy, antinociception and hypothermia” value with ICR mice [2] (cumulative 0, 0.3, 1 and 3 mg/kg i.p., vehicle-pretreated mice) is “dose-dependently induced”.

For `CC(C)OC(=O)C(C)(C)Oc1ccc(C(=O)c2ccc(Cl)cc2)cc1` [fenofibrate], the “Ability to stop smoking during a brief practice quit period” value in the data set on dependent smokers was “did not facilitate the ability to stop smoking”. Also, in the data set with mice, the “Reversal of nicotine withdrawal” value is “failed to reverse nicotine withdrawal”.

With `Cc1ccc2c(C(C[N+](=O)[O-])c3cccs3)c(-c3ccccc3)[nH]c2c1` (stereo not shown) [ZCZ011], in the data set on ICR mice [3], the “Shift of the CP55,940 dose-response curve (antinociceptive, cataleptic, hypothermic effects)” value is listed as “elicited a leftward shift”.

With `CCCCCCCC/C=C\CCCCCCCC(=O)NCC(=O)O` [OlGly, N-oleoyl-glycine], in the data set with ICR mice [2] (OlGly 60 mg/kg i.p. 10 min before first CP55,940 dose, mice), the “Shift of the CP55,940 dose-response relationship in the tetrad assay” value is “did not alter the dose-response relationship”. In data set [4] (setting [10]), the “OlGly levels in hippocampus” value came out at 186.0 ± 60.05 pmol/g, the “OlGly levels in hypothalamus” value was found to be 245.6 ± 108.1 pmol/g and the “OlGly levels in insula” value came to 168.0 ± 60.28 pmol/g. In addition, in data set [4] (ICR, mouse, plasma, intraperitoneal, 60 mg/kg), the concentration at 15 min was 2000 ± 627 nM. Moreover, in the data set on rats, the Locomotor activity entry is “decreases locomotor activity” and the “Reduction of body temperature” value was 1.5–2.0 °C. Further, in the data set with ICR mice [5] (10 mg/kg i.p.), the Distance traveled was 24.3 ±1.2 cm, the Speed was found to be 8.1 ± 0.4 cm/s, the Time immobile stood at 8.6 ± 1.6 s and the Δ rectal temperature was −0.90 ± 0.19 °C. In the data set with ICR mice [5] (10 mg/kg i.p.), this compound yielded a Catalepsy of 0.0 s and an Antinociception of 12.0± 6.6 %MPE. In the data set with ICR mice [5] (30 mg/kg i.p.), the Distance traveled is 21.5±1.7 cm, the Speed was 7.2 ± 0.6 cm/s, the Time immobile came out at 11.8 ± 6.2 s and the Δ rectal temperature was −1.13 ± 0.26 °C. In the data set with ICR mice [5] (30 mg/kg i.p.), this compound had a Catalepsy of 0.0 s and an Antinociception of 6.0 ± 4.5 %MPE. In the data set with ICR mice [5] (100 mg/kg i.p.), the Distance traveled came out at 18.6±1.5 cm, the Speed stood at 6.21 ± 0.5 cm/s, the Time immobile is given as 17.4 ± 7.3 s and the Δ rectal temperature was −0.22 ± 0.5431 °C. In the data set with ICR mice [5] (100 mg/kg i.p.), this compound registered a Catalepsy of 0.0 s and an Antinociception of 25.9±11.0 %MPE. Moreover, in [6], the IC50 (as a rule, the concentration that inhibits the measured activity by half) was found to be 45.5 ± 5.1 µM; the Ki (commonly the dissociation constant of the complex between target and ligand, obtained from inhibition or displacement) was 27.8 ± 3.1 µM. Also, the “CB1 displacement produced by maximum dose tested (50 μM)” value in [6] (50 μM) was 55.9 ± 7.3%. Besides, in the data set on nicotine-dependent mice (60 mg/kg i.p., nicotine-dependent mice), the “Number of mecamylamine-precipitated somatic withdrawal signs” value is reported as “attenuated the number of mecamylamine-precipitated somatic withdrawal signs”. Further, the “Overt behavioral alterations in control mice” value in the data set on nicotine-dependent mice (control mice continuously infused with saline) is listed as “did not elicit overt behavioral alterations”. Besides, in [7], the half-inhibitory concentration (IC50) is > 50 µM and the Ki was > 50 µM. For the same compound, the “CB2 displacement produced by maximum dose tested (50 μM)” value in [7] (50 μM) came to 15.5 ± 6.40%. In data set [8], this compound came in with an IC50 of 8.65 µM. Moreover, the inhibition (usually the relative decrease from the control value, in per cent) at 50 µM in [8] (read-out: FAAH inhibition produced by maximum dose tested (50 μM)) worked out at 89.4%. Also, the “Morphine CPP” value with ICR mice [9] is listed as “did not carry over to morphine CPP”. The “Luciferase activity compared to DMSO” value at PPAR-α (OlGly 10 mM, 50 μM and 100 mM as printed in Fig. 6) is on record as “significantly increased luciferase activity”. Moreover, in the data set with ICR mice [1] (i.p. 15 min before nicotine 0.5 mg/kg s.c. on conditioning days, mice), the “Development of nicotine-induced CPP” value is “dose-dependently prevented the development of nicotine-induced CPP”. Also, the “Place preference in saline-treated mice” value in the data set with ICR mice [1] (saline-treated mice) was “did not affect place preference”.

(Values after PMC6408981 (Neuropharmacology, 2018).)
